This is an account of results in ChEMBL document CHEMBL3286381 (J Med Chem, 2014).

For experiment [1], the target named is T1, Ectonucleotide pyrophosphatase/phosphodiesterase family member 1 (Homo sapiens) (UniProt P22413).
T1 sequence (whole entry): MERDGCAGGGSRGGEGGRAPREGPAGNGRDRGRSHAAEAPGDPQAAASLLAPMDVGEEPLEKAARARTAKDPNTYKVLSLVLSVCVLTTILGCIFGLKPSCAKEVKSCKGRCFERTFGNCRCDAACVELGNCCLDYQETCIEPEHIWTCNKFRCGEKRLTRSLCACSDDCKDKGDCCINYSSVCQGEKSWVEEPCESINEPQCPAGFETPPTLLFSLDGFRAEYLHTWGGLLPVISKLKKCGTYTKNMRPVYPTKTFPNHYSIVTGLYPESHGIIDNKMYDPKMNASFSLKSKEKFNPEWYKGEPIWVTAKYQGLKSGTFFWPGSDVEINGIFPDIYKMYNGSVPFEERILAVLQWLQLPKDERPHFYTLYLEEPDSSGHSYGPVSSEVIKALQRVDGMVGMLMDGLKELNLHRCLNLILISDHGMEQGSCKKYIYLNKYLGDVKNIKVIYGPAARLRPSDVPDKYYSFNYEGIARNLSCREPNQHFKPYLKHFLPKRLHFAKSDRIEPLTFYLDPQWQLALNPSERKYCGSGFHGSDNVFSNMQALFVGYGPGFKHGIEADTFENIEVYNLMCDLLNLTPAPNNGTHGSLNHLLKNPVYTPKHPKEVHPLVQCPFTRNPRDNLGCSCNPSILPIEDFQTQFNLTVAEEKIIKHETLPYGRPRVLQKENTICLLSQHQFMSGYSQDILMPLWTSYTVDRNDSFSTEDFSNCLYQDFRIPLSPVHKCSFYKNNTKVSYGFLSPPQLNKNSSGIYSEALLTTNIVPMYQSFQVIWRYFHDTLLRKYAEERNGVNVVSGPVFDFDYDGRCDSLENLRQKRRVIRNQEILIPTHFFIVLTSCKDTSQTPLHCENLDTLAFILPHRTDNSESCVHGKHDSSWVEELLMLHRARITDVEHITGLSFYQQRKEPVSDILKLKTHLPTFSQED
The experiment is described as follows: Inhibition of human NPP1 using ATP as substrate at 100 uM after 20 mins by reversed-phase HPLC analysis.

The target in experiment [2] is T1, Ectonucleotide pyrophosphatase/phosphodiesterase family member 1 (Homo sapiens). In words: Inhibition of NPP1 in human HTB-85 cells using pNP-TMP as substrate at 100 uM after 20 mins […]. The format is cell-based. Summed up:
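Assay on intact human osteocarcinoma HTB-85 (SaOS-2) cells as native NPP1 source, in 0.5 mL incubation mixture. pNP-TMP is added to 100 μM final with inhibitor at 100 μM. After 20 min, p-nitrophenol is read at 410 nm. Substrate alone is set as 100%. Three experiments in triplicate.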

The target of experiment [3] is T2, Ectonucleoside triphosphate diphosphohydrolase 1 (Homo sapiens) (UniProt P49961).
T2 sequence (whole entry): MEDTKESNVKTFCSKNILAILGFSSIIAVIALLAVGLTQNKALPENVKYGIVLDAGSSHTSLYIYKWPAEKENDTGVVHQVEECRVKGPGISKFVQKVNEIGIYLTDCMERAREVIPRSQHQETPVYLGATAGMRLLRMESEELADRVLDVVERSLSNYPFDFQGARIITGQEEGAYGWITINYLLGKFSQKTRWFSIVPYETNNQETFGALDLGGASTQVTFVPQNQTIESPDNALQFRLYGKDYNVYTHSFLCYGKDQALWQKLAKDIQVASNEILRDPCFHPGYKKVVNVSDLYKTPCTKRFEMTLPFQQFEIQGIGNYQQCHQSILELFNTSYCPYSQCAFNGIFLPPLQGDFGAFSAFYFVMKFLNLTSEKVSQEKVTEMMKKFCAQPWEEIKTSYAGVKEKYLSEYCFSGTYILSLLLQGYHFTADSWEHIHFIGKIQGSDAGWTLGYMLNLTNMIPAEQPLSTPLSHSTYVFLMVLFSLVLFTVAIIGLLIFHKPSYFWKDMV
The experiment is described as follows: Inhibition of human NTPDase-1 using ATP as substrate assessed as inorganic phosphate release at 100 uM after 15 mins relative to control. Summed up:
(§1)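 Protein extracts are from COS-7 cells transiently transfected with human NTPDase1, 2, 3 or 8. Extract is preincubated for 3 min at 37 °C in Tris–Ringer buffer (pH 7.3). […] Three experiments in triplicate.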

Experiment [4] deals with T3, Ectonucleoside triphosphate diphosphohydrolase 8 (Homo sapiens) (UniProt Q5MY95).
T3 sequence (whole entry): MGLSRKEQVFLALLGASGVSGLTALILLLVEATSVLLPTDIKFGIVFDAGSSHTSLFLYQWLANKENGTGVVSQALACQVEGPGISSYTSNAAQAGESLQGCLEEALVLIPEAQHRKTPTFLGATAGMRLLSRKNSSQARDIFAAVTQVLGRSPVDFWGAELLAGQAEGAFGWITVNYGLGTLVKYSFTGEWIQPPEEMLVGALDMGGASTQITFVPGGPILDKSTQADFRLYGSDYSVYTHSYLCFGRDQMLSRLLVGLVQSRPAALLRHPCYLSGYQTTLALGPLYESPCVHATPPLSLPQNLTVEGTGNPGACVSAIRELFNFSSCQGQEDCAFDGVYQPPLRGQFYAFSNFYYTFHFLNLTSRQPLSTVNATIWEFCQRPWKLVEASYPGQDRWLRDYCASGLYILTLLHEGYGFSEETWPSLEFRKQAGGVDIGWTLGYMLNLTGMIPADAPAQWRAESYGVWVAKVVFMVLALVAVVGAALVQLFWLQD
In words: Inhibition of human NTPDase-8 using ATP as substrate assessed as inorganic phosphate release at 100 uM after 15 mins relative to control. Summed up:
as §1

Calls of active or inactive are those of the source. The calls are words filed in the database; no cut-off is given here.

For `Nc1ncnc2c1ncn2[C@@H]1O[C@H](CO[P@@](O)(=S)OP(=O)(O)CP(=O)(O)O)[C@@H](O)[C@H]1O`, the inhibition entry in experiment [1] and in experiment [2] was “Active” in each case. In addition, the inhibition in experiment [3] is 21.6%; in experiment [4], 1.5%.
In the case of `Nc1ncnc2c1ncn2[C@@H]1O[C@H](CO[P@](O)(=S)OP(=O)(O)C(Cl)(Cl)P(=O)(O)O)[C@@H](O)[C@H]1O`, the inhibition entry in experiment [1] and in experiment [2] was “Active” throughout. Moreover, the inhibition in experiment [3] stood at 0.5%; in experiment [4], 4.9%.
On to `Nc1ncnc2c1ncn2[C@@H]1O[C@H](CO[P@](O)(=S)OP(=O)(O)CP(=O)(O)O)[C@@H](O)[C@H]1O`, for which the inhibition result in experiment [1] and in experiment [2] was “Active” throughout. The inhibition in experiment [3] amounted to 18.7%; in experiment [4] it was 0.5%.
Consider `Nc1ncnc2c1ncn2[C@@H]1O[C@H](COP(=O)(O)CP(=O)(O)OP(O)(O)=S)[C@@H](O)[C@H]1O`, for which the inhibition entry in experiment [1] and in experiment [2] was “Active” in each case. Moreover, the inhibition in experiment [3] is 58.4%; in experiment [4], 7%.
Regarding `Nc1ncnc2c1ncn2[C@@H]1O[C@H](CO[P@@](O)(=S)OP(=O)(O)C(Cl)(Cl)P(=O)(O)O)[C@@H](O)[C@H]1O`, the inhibition result in experiment [1] and in experiment [2] was “Active” throughout. Also, the inhibition in experiment [3] and in experiment [4] was 0.5% in each case.
